Folding enthalpy and Tm data for 36 sequences are collected here from the array DNA melting data of Ke et al. (doi:10.1101/2024.01.08.574731).

The nature of data set [1]: folding enthalpy; higher = less favourable; fluorescence melt of hairpins on a sequencing array, two-state fit. The following applies: sodium 0.088 M. Put shortly:
(§1)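 Folding enthalpy and melting temperature were estimated with bootstrapped two-state fits and combined across four replicates by inverse-variance weighting, with fitted temperatures raised by 9.35 °C to match UV melts. The data were Cy3 fluorescence of library hairpins, with annealed Cy3 and quencher oligos, on a sequenced MiSeq flow cell in 50 mM Na-HEPES pH 8.0, 25 mM NaCl, imaged in 2.5 °C steps up to 60 °C and normalised to pre-quench Cy3 and control constructs.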

Data set [2] in a line: melting temperature; fluorescence melt of hairpins on a sequencing array, two-state fit, raised by 9.35 °C to match UV melts. The following applies: sodium 0.088 M. The method, boiled down: as §1

Take GTAACAGGAAACTGCTAC (((.(((....))).))): in data set [1], the folding enthalpy is -29.1 kcal/mol. In data set [2], the Tm was determined as 32 °C.

For GTAACCGAAAGGTCTAC ((((((....))).))), the folding enthalpy in data set [1] was -13.4 kcal/mol. Further, the Tm in data set [2] worked out at 35.5 °C.

GTAACCGAAAGGTTGTAC ((((((....)))..))): the folding enthalpy in data set [1] was -10.4 kcal/mol. For the same sequence, in data set [2], the Tm amounted to 33.4 °C.

In the case of GTAACTGGAAACAGTTGC (.(((((....))))).), the folding enthalpy in data set [1] is -26.6 kcal/mol. In addition, the Tm in data set [2] was 47.4 °C.

Take GTAAGACCGAAAGGTTAC (((..(((....)))))): the folding enthalpy in data set [1] is -13.8 kcal/mol. Further, the Tm in data set [2] turned out to be 30.3 °C.

For GTAAGACGAAAGTCATAC (((.(((....))).))), the folding enthalpy in data set [1] is -20.6 kcal/mol. The Tm in data set [2] turned out to be 39.1 °C.

Regarding GTAAGACGAAAGTCCTAC (((.(((....))).))), the folding enthalpy in data set [1] is -15.7 kcal/mol. The Tm in data set [2] worked out at 34.7 °C.

For the sequence GTAAGCCGAAAGGCATAC (((.(((....))).))), the folding enthalpy in data set [1] is -18.4 kcal/mol. In data set [2], the Tm stood at 46.6 °C.

Consider GTAAGCCGAAAGGCGTAC (((.(((....))).))), for which, in data set [1], the folding enthalpy is -14.1 kcal/mol. For the same sequence, the Tm in data set [2] was found to be 54.4 °C.

GTAAGCGAAAGCTACTAC ((((((....)))..))): in data set [1], the folding enthalpy was -14.1 kcal/mol. The Tm in data set [2] was determined as 47.5 °C.

Turning to GTAAGCGAAAGCTCTTAC ((((((....)))..))), the folding enthalpy in data set [1] was -12.7 kcal/mol. Also, in data set [2], the Tm came to 33.2 °C.

As for GTAAGCGAAAGCTGCTAC ((((((....)))..))), the folding enthalpy in data set [1] was -12.7 kcal/mol. For the same sequence, the Tm in data set [2] turned out to be 41 °C.

In the case of GTAAGCGAAAGCTGGTAC ((((((....)))..))), in data set [1], the folding enthalpy was -11 kcal/mol. Further, the Tm in data set [2] amounted to 32.3 °C.

GTAAGCGAAAGCTTCTAC ((((((....)))..))): in data set [1], the folding enthalpy was -11.2 kcal/mol. Besides, the Tm in data set [2] amounted to 33.6 °C.

On to GTAAGGGGAAACCCTCAC ((.((((....)))).)), for which, in data set [1], the folding enthalpy is -13.7 kcal/mol. The Tm in data set [2] came to 30.2 °C.

In the case of GTAAGTCGAAAGACGTAC (((.(((....))).))), the folding enthalpy in data set [1] is -15.2 kcal/mol. Also, the Tm in data set [2] worked out at 47.1 °C.

GTAAGTGAAAACTTAC ((((((....)))))): in data set [1], the folding enthalpy was -27.4 kcal/mol. In addition, in data set [2], the Tm amounted to 48.7 °C.

Turning to GTAAGTGGAAACACTCAC ((.((((....)))).)), in data set [1], the folding enthalpy was -15.4 kcal/mol. In addition, the Tm in data set [2] amounted to 32.7 °C.

On to GTAAGTGGAAACACTTGC (.(((((....))))).), for which, in data set [1], the folding enthalpy is -26.7 kcal/mol. Moreover, the Tm in data set [2] worked out at 45 °C.

Consider GTAAGTGGAAACATTTAC ((((.((....)).)))), for which the folding enthalpy in data set [1] was -25.6 kcal/mol. Also, the Tm in data set [2] amounted to 32.3 °C.

For GTAATACGAAAGTACTAC (((.(((....))).))), the folding enthalpy in data set [1] was -16.9 kcal/mol. Moreover, the Tm in data set [2] was found to be 31.1 °C.

For the sequence GTAATAGCGAAAGCTTAC (((..(((....)))))), the folding enthalpy in data set [1] is -12.6 kcal/mol. Besides, in data set [2], the Tm worked out at 30.2 °C.

On to GTAATCCGAAAGGACTAC (((.(((....))).))), for which the folding enthalpy in data set [1] was -25.6 kcal/mol. Moreover, in data set [2], the Tm was found to be 37.9 °C.

As to GTAATCGAAAGATGCTAC ((((((....)))..))), in data set [1], the folding enthalpy is -17.3 kcal/mol. The Tm in data set [2] was 30.2 °C.

Turning to GTAATGCCGAAAGGCTAC (((..(((....)))))), the folding enthalpy in data set [1] was -9.18 kcal/mol. Also, the Tm in data set [2] is 26.8 °C.

On to GTAATGCGAAAGCAGTAC (((.(((....))).))), for which, in data set [1], the folding enthalpy was -30.6 kcal/mol. For the same sequence, the Tm in data set [2] amounted to 53.4 °C.

Consider GTAATGCGAAAGCATAC (((.(((....)))))), for which, in data set [1], the folding enthalpy is -13.3 kcal/mol. In addition, in data set [2], the Tm was determined as 46 °C.

As to GTAATGGCGAAAGCCTAC (((..(((....)))))), the folding enthalpy in data set [1] is -7.82 kcal/mol. Also, the Tm in data set [2] was determined as 31.3 °C.

Take GTAATTGAAAAATTAC ((((((....)))))): the folding enthalpy in data set [1] was -26.2 kcal/mol. The Tm in data set [2] worked out at 40.3 °C.

Regarding GTACAAGAAATTGTAC ((((((....)))))), the folding enthalpy in data set [1] is -32.5 kcal/mol. Also, the Tm in data set [2] is 45 °C.

GTACAAGGAAACCTGTAC (((((.(....).))))): in data set [1], the folding enthalpy was -26.1 kcal/mol. In addition, in data set [2], the Tm worked out at 38.2 °C.

With GTACACGAAAGTGAATAC ((((((....)))..))), in data set [1], the folding enthalpy is -10.6 kcal/mol. The Tm in data set [2] is 28.6 °C.

On to GTACACGAAAGTGACTAC ((((((....)))..))), for which, in data set [1], the folding enthalpy was -15.4 kcal/mol. For the same sequence, in data set [2], the Tm turned out to be 37.2 °C.

Take GTACACGAAAGTGCTTAC ((((((....)))..))): in data set [1], the folding enthalpy is -11.9 kcal/mol. For the same sequence, in data set [2], the Tm is 33.3 °C.

With GTACACGAAAGTGTAC ((((((....)))))), the folding enthalpy in data set [1] was -30.2 kcal/mol. Moreover, the Tm in data set [2] amounted to 68.3 °C.

Consider GTACACGGAAACGTGTAC (((((((....))))))), for which the folding enthalpy in data set [1] is -37.7 kcal/mol. Moreover, the Tm in data set [2] came out at 63.4 °C.
